Measured values: ChEMBL document CHEMBL1148714, “Design, synthesis, and in vivo SAR of a novel series of pyrazolines as potent selective androgen receptor modulators” (2007)
Activity calls are given as the source filed them. The rule behind the calls is not given here.

Legend:
[1] = test system: Rattus norvegicus; assay: Stimulation of levator ani muscle weight in castrated immature Sprague-Dawley rat at 2 mg/day, po after 5 days; type: functional
Procedure, shortened: (§1)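 Immature (~50 g) castrated male Sprague Dawley rats dosed once daily for 5 days. Test article given p.o. at 2 mg/day in 20% cyclodextrin; testosterone propionate reference given at 1 mg/day s.c. in sesame oil. Ventral prostate and levator ani wet weights taken on day 6, adjusted to body weight. % stimulation uses vehicle = 0% and testosterone = 100%. n = 3/group.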

[2] = test system: Rattus norvegicus; assay: Stimulation of prostate weight in castrated immature Sprague-Dawley rat at 2 mg/day, po after 5 days; type: functional, Prostate gland; procedure, shortened: as §1
[3] = species on record: Rattus norvegicus; assay: Inhibition of prostate weight in castrated immature male Sprague-Dawley rat at 2 mg/day relative to control; type: functional, Prostate gland
Procedure, shortened: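 Immature (~50 g) castrated male Sprague Dawley rats; test article orally at 2 mg/day once daily for 5 days, with testosterone propionate 0.1 mg/day s.c. in sesame oil. Ventral prostate wet weight taken on day 6 after CO2 euthanasia, adjusted to body weight. Inhibition given as % of testosterone-enhanced weight, vehicle group = 100% and testosterone-alone group = 0%. n = 3/group.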

[4] = test system: Rattus norvegicus; assay: Inhibition of prostate weight in intact Sprague-Dawley rat at 30 mg/kg relative to control; type: functional; conditions: Prostate gland
[5] = species on record: Rattus norvegicus; assay: Stimulation of prostate weight in castrated immature Sprague-Dawley rat at 3 mg/day; type: functional, Prostate gland
Procedure, shortened: (§2)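 Immature (~50 g) castrated male Sprague Dawley rats given oral doses once daily at 0.1, 0.3, 1, 3 mg/day. Ventral prostate and levator ani wet weights adjusted to body weight. % stimulation uses vehicle = 0% and testosterone-treated (1 mg/day) group = 100%; ED50 derived from the four-point dose series. n = 3/group.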

[6] = species on record: Rattus norvegicus; assay: Stimulation of levator ani muscle weight in castrated Sprague-Dawley rat; type: functional
Procedure, shortened: (§3)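 Mature (150–200 g) castrated male Sprague Dawley rats dosed by oral gavage once daily for 14 days in 20% cyclodextrin or 0.5% methylcellulose. Five-point doses: 0.3, 1, 3, 10, 30 mg/kg. Testosterone propionate reference given at 5 mg/kg s.c. in sesame oil. Ventral prostate and levator ani wet weights taken on day 15, adjusted to body weight. % stimulation uses vehicle = 0% and testosterone = 100%; ED50 derived from the doses. n = 3.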

[7] = species on record: Rattus norvegicus; assay: Stimulation of levator ani muscle weight in castrated immature Sprague-Dawley rat; type: functional; procedure, shortened: as §2
[8] = test system: Rattus norvegicus; assay: Stimulation of prostate weight in castrated Sprague-Dawley rat at 30 mg/kg; type: functional, Prostate gland; procedure, shortened: as §3
[9] = species on record: Rattus norvegicus; assay: Stimulation of levator ani muscle weight in castrated immature Sprague-Dawley rat at 3 mg/day; type: functional; procedure, shortened: as §2
[10] = test system: Rattus norvegicus; assay: Stimulation of levator ani muscle weight in castrated Sprague-Dawley rat at 30 mg/kg; type: functional; procedure, shortened: as §3
[11] = species on record: Rattus norvegicus; assay: Stimulation of prostate weight in castrated immature Sprague-Dawley rat; type: functional, Prostate gland; procedure, shortened: as §2
[12] = species on record: Rattus norvegicus; assay: Stimulation of prostate weight in castrated Sprague-Dawley rat; type: functional; conditions: Prostate gland; procedure, shortened: as §3
[13] = test system: Rattus norvegicus; assay: Stimulation of prostate weight in castrated immature Sprague-Dawley rat at 1 mg/day, sc; type: functional, Prostate gland
[14] = test system: Rattus norvegicus; assay: Stimulation of levator ani muscle weight in castrated immature Sprague-Dawley rat at 1 mg/day, sc; type: functional

Row | SMILES | Activity [1] | Activity [2] | also measured
1 | CC(=O)Nc1ccc(C2=NNC(C)(C(=O)Nc3ccc(Cl)c(C(F)(F)F)c3)C2)cc1 (stereo not given) | 17% | <10% | 
2 | CC1(C(=O)Nc2ccc([N+](=O)[O-])c(C(F)(F)F)c2)CC(c2ccc(NC(=O)C(F)(F)F)cc2)=NN1 (stereo not given) | 21% | 10% | 
3 | C[C@](O)(CS(=O)(=O)c1ccc(F)cc1)C(=O)Nc1ccc(C#N)c(C(F)(F)F)c1 [(R)-BICALUTAMIDE] |  |  | Inhibition [3]: 70%; inhibition in vivo at 30 mg/kg [4]: 67%
4 | CCSc1cc(C#N)c(C(F)(F)F)cc1NC(=O)C1(C)CC(C(F)(F)F)=NN1 (stereo not given) | 42% | <10% | 
5 | CC1=NNC(C(=O)Nc2ccc(C#N)c(C(F)(F)F)c2)(C(F)(F)F)C1 (stereo not given) | 64% | 46% | 
6 | CC(=O)Nc1cccc(C2=NNC(C)(C(=O)Nc3ccc(C#N)c(C(F)(F)F)c3)C2)c1 (stereo not given) | <10% | <10% | 
7 | CC(=O)Nc1ccc(CC2=NNC(C)(C(=O)Nc3ccc(C#N)c(C(F)(F)F)c3)C2)cc1 (stereo not given) | 51% | 24% | 
8 | C[C@@]1(C(=O)Nc2ccc(C#N)c(C(F)(F)F)c2)CC(C(F)(F)F)=NN1 |  |  | Inhibition [3]: 40%; inhibition in vivo at 30 mg/kg [4]: 33%; Activity [5]: 51%; ED50 [6]: 3.8 mg/kg; ED50 [7]: 0.11 mg/day; Activity [8]: 46%; Activity [9]: 90%; Activity [10]: 120%; ED50 [11]: 0.76 mg/day; ED50 [12]: > 30 mg/kg
9 | CCN1N=C(C)CC1(C)C(=O)Nc1ccc(C#N)c(C(F)(F)F)c1 (stereo not given) | 55% | 18% | 
10 | CCN1N=C(C(F)(F)F)CC1(C)C(=O)Nc1ccc(C#N)c(C(F)(F)F)c1 (stereo not given) | 95% | 47% | 
11 | CC1(C(=O)Nc2ccc([N+](=O)[O-])c(C(F)(F)F)c2)CC(c2ccc(F)cc2)=NN1 (stereo not given) | 18% | <10% | 
12 | CC(=O)Nc1ccc(C2=NNC(C)(C(=O)Nc3ccc(C#N)c(C(F)(F)F)c3)C2)cc1 (stereo not given) | 57% | 16% | 
13 | CC1(C(=O)Nc2cc(C(F)(F)F)c(C#N)cc2C#N)CC(C(F)(F)F)=NN1 (stereo not given) | <10% | <10% | 
14 | CC1(C(=O)Nc2ccc(Cl)c(C(F)(F)F)c2)CC(C(F)(F)F)=NN1 (stereo not given) | 15% | <10% | 
15 | CCC1=NNC(C)(C(=O)Nc2ccc(C#N)c(C(F)(F)F)c2)C1 (stereo not given) | <10% | <10% | 
16 | CC1(C(=O)Nc2ccc(Br)c(C(F)(F)F)c2)CC(C(F)(F)F)=NN1 (stereo not given) | 41% | 12% | 
17 | CCCC1(C(=O)Nc2ccc(C#N)c(C(F)(F)F)c2)CC(C(F)(F)F)=NN1 (stereo not given) | 18% | <10% | 
18 | CCOC(=O)C1=NNC(C)(C(=O)Nc2ccc([N+](=O)[O-])c(C(F)(F)F)c2)C1 (stereo not given) | <10% | <10% | 
19 | CC1(C(=O)Nc2ccc(C#N)c(C(F)(F)F)c2)CC(CC(F)(F)F)=NN1 (stereo not given) | 10% | <10% | 
20 | CC1=NOC(C)(C(=O)Nc2ccc(C#N)c(C(F)(F)F)c2)C1 (stereo not given) | <10% | <10% | 
21 | CCO/C(=N\c1ccc(C#N)c(C(F)(F)F)c1)[C@]1(C)CC(C(F)(F)F)=NN1 |  |  | Inhibition [3]: 27%; ED50 [7]: 0.86 mg/day; ED50 [11]: >3 mg/day
22 | N#Cc1ccc(NC(=O)C2(C(F)(F)F)CC(C(F)(F)F)=NN2)cc1C(F)(F)F (stereo not given) | 37% | 13% | 
23 | CC(C)(C)C1=NNC(C)(C(=O)Nc2ccc(C#N)c(C(F)(F)F)c2)C1 (stereo not given) | 36% | <10% | 
24 | CC1(C(=O)Nc2ccc(C#N)c(C(F)(F)F)c2)CC(c2ccc(F)cc2)=NO1 (stereo not given) | <10% | <10% | 
25 | CCc1cc(C#N)c(C(F)(F)F)cc1NC(=O)C1(C)CC(C(F)(F)F)=NN1 (stereo not given) | <10% | <10% | 
26 | C[C@]1(C(=O)Nc2ccc(C#N)c(C(F)(F)F)c2)CC(C(F)(F)F)=NN1 |  |  | Inhibition [3]: 22%; inhibition in vivo at 30 mg/kg [4]: 25%; Activity [5]: 29%; ED50 [6]: > 30 mg/kg; ED50 [7]: 0.86 mg/day; Activity [8]: 4%; Activity [9]: 49%; Activity [10]: 9%; ED50 [11]: 0.94 mg/day; ED50 [12]: > 30 mg/kg
27 | CC1(C(=O)Nc2ccc(C#N)c(C(F)(F)F)c2)CC=NN1 (stereo not given) | <10% | <10% | 

Row | SMILES | Activity [1] | Activity [2] | also measured
28 | CC1(C(=O)Nc2cc(C(F)(F)F)c(C#N)cc2I)CC(C(F)(F)F)=NN1 (stereo not given) | 86% | 47% | 
29 | CC1(C(=O)Nc2ccc(C#N)cc2)CC(C(F)(F)F)=NN1 (stereo not given) | <10% | <10% | 
30 | CCC(=O)O[C@H]1CC[C@H]2[C@@H]3CCC4=CC(=O)CC[C@]4(C)[C@H]3CC[C@]12C [TESTOSTERONE PROPIONATE] |  |  | Activity [13]: 100%; ED50 [6]: 0.17 mg/kg; ED50 [7]: 0.1 mg/day; ED50 [11]: 0.1 mg/day; Activity [14]: 100%; ED50 [12]: 0.25 mg/kg
31 | CC(=O)Nc1ccc(C2=NNC(C)(C(=O)Nc3ccc([N+](=O)[O-])c(C(F)(F)F)c3)C2)cc1 (stereo not given) | 35% | 15% | 
32 | CCC1(C(=O)Nc2ccc(C#N)c(C(F)(F)F)c2)CC(C(F)(F)F)=NN1 (stereo not given) | 67% | 24% | ED50 [6]: 21 mg/kg; Activity [8]: 19%; ED50 [12]: > 30 mg/kg
33 | CC(=O)Nc1ccc(C2=NN(C)C(C)(C(=O)Nc3ccc(C#N)c(C(F)(F)F)c3)C2)cc1 (stereo not given) | <10% | <10% | 
34 | CCN1N=C(C(F)(F)F)C[C@]1(C)C(=O)Nc1ccc(C#N)c(C(F)(F)F)c1 |  |  | Inhibition [3]: <10%; ED50 [7]: 0.45 mg/day; ED50 [11]: >3 mg/day
35 | CC1(C(=O)Nc2ccc(Cl)c(Cl)c2)CC(C(F)(F)F)=NN1 (stereo not given) | <10% | 10% | 
36 | CC1(C(=O)Nc2ccc(C#N)c(C(F)(F)F)c2)CC(C(F)(F)C(F)(F)F)=NN1 (stereo not given) | 15% | <10% | 
37 | CC(C)C1=NNC(C)(C(=O)Nc2ccc(C#N)c(C(F)(F)F)c2)C1 (stereo not given) | <10% | <10% | 
38 | CC1(C(=O)Nc2ccc([N+](=O)[O-])c(C(F)(F)F)c2)CC(C(F)(F)F)=NN1 (stereo not given) | 21% | 38% | 
39 | CCO/C(=N\c1ccc(C#N)c(C(F)(F)F)c1)C1(C)CC(C(F)(F)F)=NN1 (stereo not given) | 75% | 22% | ED50 [7]: 0.25 mg/day
40 | CC1(C(=O)Nc2ccc(C#N)c(C(F)(F)F)c2)CC(C(F)(F)F)=NN1C(=O)C(F)(F)F (stereo not given) | 70% | 30% | 
41 | CCc1c(NC(=O)C2(C)CC(C(F)(F)F)=NN2)ccc(C#N)c1C(F)(F)F (stereo not given) | 88% | 14% | ED50 [6]: 17 mg/kg; Activity [8]: 18%; ED50 [12]: > 30 mg/kg
42 | CC1(C(=O)Nc2ccc(C#N)c(C(F)(F)F)c2)CC(C(F)(F)F)=NN1 (stereo not given) | 71% | 28% | Activity [4]: inactive; ED50 [6]: 7.9 mg/kg; Activity [8]: 25%; ED50 [12]: > 30 mg/kg
43 | CN1N=C(C(F)(F)F)CC1(C)C(=O)Nc1ccc(C#N)c(C(F)(F)F)c1 (stereo not given) | 44% | <10% | 
44 | CC1(C(=O)Nc2ccc(C#N)c(C(F)(F)F)c2)CC(c2ccc(F)cc2)=NN1 (stereo not given) | 44% | 20% | 
45 | CO/C(=N\c1ccc(C#N)c(C(F)(F)F)c1)C1(C)CC(C(F)(F)F)=NN1 (stereo not given) | 86% | 30% | 
46 | CC(C)C(=O)Nc1ccc([N+](=O)[O-])c(C(F)(F)F)c1 [FLUTAMIDE] |  |  | inhibition in vivo at 30 mg/kg [4]: 51%
47 | CCCC1=NNC(C)(C(=O)Nc2ccc(C#N)c(C(F)(F)F)c2)C1 (stereo not given) | <10% | <10% | 
48 | CCO/C(=N\c1ccc(C#N)c(C(F)(F)F)c1)[C@@]1(C)CC(C(F)(F)F)=NN1 |  |  | Inhibition [3]: <10%; ED50 [7]: 0.1 mg/day; ED50 [11]: 0.16 mg/day
49 | CC(=O)Nc1ccc(C2=NNC(C)(C(=O)Nc3ccc(C#N)c(C#N)c3)C2)cc1 (stereo not given) | <10% | <10% | 
50 | CC1(C(=O)Nc2cc(C(F)(F)F)c(C#N)cc2Cl)CC(C(F)(F)F)=NN1 (stereo not given) | 57% | 15% | 
51 | COc1cc(C#N)c(C(F)(F)F)cc1NC(=O)C1(C)CC(C(F)(F)F)=NN1 (stereo not given) | 52% | 18% | 
52 | CCN1N=C(C(F)(F)F)C[C@@]1(C)C(=O)Nc1ccc(C#N)c(C(F)(F)F)c1 |  |  | Inhibition [3]: 18%; ED50 [7]: 0.12 mg/day; ED50 [11]: 2.2 mg/day
53 | CC1=NNC(C)(C(=O)Nc2ccc(C#N)c(C(F)(F)F)c2)C1 (stereo not given) | 62% | 29% | 
